Results published in ChEMBL document CHEMBL3098111, “Discovery of 2,5-diarylnicotinamides as selective orexin-2 receptor antagonists (2-SORAs)” (Bioorg Med Chem Lett, 2013).
Activity calls are given as the source filed them. No cut-off for these calls is given here.

Assays:
[1] = target: Pro-epidermal growth factor (Homo sapiens) (UniProt P01133); experiment: Inhibition of human EGF at 10 uM relative to control
[2] = target: Endothelin-1 receptor (Homo sapiens) (UniProt P25101); experiment: Inhibition of human ETA receptor at 10 uM relative to control
D(3) dopamine receptor = D(3) dopamine receptor (Homo sapiens, UniProt P35462); experiment: Inhibition of human dopamine D3 receptor at 10 nM relative to control
[3] = target: D(1A) dopamine receptor (Homo sapiens) (UniProt P21728); experiment: Inhibition of human dopamine D1 receptor at 10 uM relative to control
[4] = target: Cholecystokinin receptor type A (Homo sapiens) (UniProt P32238); experiment: Inhibition of human CCKA receptor at 10 uM relative to control
Sequence of Cholecystokinin receptor type A (Homo sapiens) (P32238 whole entry): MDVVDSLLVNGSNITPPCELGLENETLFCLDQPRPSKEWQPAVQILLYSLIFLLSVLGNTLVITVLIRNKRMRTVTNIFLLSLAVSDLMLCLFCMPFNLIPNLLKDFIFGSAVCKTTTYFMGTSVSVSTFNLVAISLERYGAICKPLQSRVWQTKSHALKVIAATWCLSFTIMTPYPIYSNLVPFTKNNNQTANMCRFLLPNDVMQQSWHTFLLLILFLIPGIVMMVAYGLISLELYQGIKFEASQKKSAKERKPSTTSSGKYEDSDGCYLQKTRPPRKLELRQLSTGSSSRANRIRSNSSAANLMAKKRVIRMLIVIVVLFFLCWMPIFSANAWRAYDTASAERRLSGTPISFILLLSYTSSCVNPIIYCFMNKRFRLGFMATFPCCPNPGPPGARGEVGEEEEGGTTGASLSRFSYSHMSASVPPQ

[5] = target: C-X-C chemokine receptor type 2 (Homo sapiens) (UniProt P25025); experiment: Inhibition of human CXCR2 at 10 uM relative to control
Sequence of C-X-C chemokine receptor type 2 (Homo sapiens) (P25025 whole entry): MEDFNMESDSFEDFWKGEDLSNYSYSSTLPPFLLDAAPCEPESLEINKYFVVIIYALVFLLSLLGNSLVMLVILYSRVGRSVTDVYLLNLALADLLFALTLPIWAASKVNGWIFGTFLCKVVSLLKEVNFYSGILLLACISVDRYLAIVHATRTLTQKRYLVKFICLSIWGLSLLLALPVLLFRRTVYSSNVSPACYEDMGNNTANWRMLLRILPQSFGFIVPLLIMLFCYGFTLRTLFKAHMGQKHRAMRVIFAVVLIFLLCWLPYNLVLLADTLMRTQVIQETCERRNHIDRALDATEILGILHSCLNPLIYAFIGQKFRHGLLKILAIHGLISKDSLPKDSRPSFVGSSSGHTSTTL

[6] = target: B1 bradykinin receptor (Homo sapiens) (UniProt P46663); experiment: Inhibition of human bradykinin B1 receptor at 10 uM relative to control
Rattus norvegicus [7] = species: Rattus norvegicus; experiment: Inhibition of rat bombesin receptor at 10 uM relative to control
[8] = target: Alpha-2A adrenergic receptor (Homo sapiens) (UniProt P08913); experiment: Inhibition of human alpha2A adrenergic receptor at 10 uM relative to control
[9] = target: Adenosine receptor A1 (Homo sapiens) (UniProt P30542); experiment: Inhibition of human adenosine A1 receptor at 10 uM relative to control
Sequence of Adenosine receptor A1 (Homo sapiens) (P30542 whole entry): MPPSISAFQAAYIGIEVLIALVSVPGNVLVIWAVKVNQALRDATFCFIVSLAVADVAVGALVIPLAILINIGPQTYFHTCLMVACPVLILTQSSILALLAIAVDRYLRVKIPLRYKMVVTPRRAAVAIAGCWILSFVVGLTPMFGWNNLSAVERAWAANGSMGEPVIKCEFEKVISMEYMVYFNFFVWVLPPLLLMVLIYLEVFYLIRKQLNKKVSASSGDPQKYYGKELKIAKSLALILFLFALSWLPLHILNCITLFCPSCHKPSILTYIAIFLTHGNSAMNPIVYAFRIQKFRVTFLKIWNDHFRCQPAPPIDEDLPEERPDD

[10] = target: Tyrosine 3-monooxygenase (Rattus norvegicus) (UniProt P04177); experiment: Inhibition of rat tyrosine hydroxylase at 10 uM relative to control
[11] = target: Receptor-type tyrosine-protein phosphatase C (Homo sapiens) (UniProt P08575); experiment: Inhibition of human CD45 at 10 uM relative to control
Sequence of Receptor-type tyrosine-protein phosphatase C (Homo sapiens) (P08575 whole entry): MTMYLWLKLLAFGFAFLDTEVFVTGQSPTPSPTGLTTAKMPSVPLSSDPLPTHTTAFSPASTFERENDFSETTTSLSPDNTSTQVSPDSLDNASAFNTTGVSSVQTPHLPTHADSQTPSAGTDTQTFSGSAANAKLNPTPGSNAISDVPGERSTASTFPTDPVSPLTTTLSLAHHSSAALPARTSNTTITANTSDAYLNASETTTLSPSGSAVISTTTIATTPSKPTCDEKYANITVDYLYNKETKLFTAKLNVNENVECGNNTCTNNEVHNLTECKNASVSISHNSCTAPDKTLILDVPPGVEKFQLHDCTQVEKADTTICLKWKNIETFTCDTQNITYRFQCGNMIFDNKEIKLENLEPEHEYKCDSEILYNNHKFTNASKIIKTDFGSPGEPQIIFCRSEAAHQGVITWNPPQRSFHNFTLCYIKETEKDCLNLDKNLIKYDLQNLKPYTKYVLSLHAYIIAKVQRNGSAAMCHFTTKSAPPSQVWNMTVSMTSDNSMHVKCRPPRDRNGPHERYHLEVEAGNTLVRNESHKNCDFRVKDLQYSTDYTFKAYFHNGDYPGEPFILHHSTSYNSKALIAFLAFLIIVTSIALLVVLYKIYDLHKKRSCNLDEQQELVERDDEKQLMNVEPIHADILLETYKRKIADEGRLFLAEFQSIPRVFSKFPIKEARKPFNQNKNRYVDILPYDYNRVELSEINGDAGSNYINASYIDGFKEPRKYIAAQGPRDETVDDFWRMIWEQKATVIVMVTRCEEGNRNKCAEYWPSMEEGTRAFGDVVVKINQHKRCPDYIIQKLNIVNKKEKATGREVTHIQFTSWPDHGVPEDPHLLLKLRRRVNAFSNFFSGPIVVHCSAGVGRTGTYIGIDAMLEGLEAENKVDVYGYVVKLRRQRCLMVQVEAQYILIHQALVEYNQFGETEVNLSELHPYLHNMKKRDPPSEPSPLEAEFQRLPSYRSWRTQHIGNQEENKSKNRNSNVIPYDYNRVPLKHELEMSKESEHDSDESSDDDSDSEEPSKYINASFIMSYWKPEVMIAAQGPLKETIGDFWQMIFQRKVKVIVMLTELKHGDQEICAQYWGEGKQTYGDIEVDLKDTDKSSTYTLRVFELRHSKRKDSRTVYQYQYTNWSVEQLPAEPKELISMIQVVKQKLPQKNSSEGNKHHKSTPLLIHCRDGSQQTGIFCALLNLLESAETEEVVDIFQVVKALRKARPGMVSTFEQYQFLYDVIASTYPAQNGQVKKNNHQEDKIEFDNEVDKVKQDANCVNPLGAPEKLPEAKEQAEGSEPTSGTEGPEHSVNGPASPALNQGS

[12] = target: Protein kinase C alpha type (Homo sapiens) (UniProt P17252); experiment: Inhibition of human PRKCA at 100 uM relative to control
Bos taurus = species: Bos taurus; experiment: Inhibition of bovine PKA at 100 uM relative to control
[13] = target: Cathepsin G (Homo sapiens) (UniProt P08311); experiment: Inhibition of human cathepsin G at 10 uM relative to control
Mu-type opioid receptor [14] = target: T1, Mu-type opioid receptor (Homo sapiens, UniProt P35372); experiment: Inhibition of human mu opioid receptor at 10 uM relative to control
T1 sequence (P35372 whole entry): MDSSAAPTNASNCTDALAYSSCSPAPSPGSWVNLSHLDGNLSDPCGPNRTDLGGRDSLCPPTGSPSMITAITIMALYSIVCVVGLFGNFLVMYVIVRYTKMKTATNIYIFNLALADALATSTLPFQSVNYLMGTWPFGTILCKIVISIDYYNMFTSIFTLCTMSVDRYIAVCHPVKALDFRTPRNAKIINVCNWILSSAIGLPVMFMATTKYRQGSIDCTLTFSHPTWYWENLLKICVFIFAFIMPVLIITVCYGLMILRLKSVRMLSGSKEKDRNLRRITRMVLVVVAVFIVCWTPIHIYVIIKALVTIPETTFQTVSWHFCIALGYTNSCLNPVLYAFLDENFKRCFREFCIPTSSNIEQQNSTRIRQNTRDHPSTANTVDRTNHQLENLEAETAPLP

Rattus norvegicus [15] = experiment: Antiinsomnic activity in rat EEG model assessed as increase in delta sleep time at 15 mg/kg, po; assay type: functional, organism-based; set-up: dose 15 mg/kg
Summary of the method: (§1)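 Rats with EEG telemetry given 15 mg/kg orally during their active period, vehicle 20% Vitamin E TPGS in water. Sleep architecture (active wake, light sleep, delta and REM sleep) scored from EEG.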

Rattus norvegicus [16] = experiment: Antiinsomnic activity in rat EEG model assessed as decrease in light sleep time at 15 mg/kg, po; assay type: functional, organism-based; set-up: dose 15 mg/kg; summary of the method: as §1
Oryctolagus cuniculus = species: Oryctolagus cuniculus; experiment: Inhibition of rabbit monoamine transporter at 10 nM relative to control
[17] = target: Thyrotropin-releasing hormone receptor (Rattus norvegicus) (UniProt Q01717); experiment: Inhibition of rat TRH receptor at 10 uM relative to control
[18] = target: Somatostatin receptor type 4 (Homo sapiens) (UniProt P31391); experiment: Inhibition of human SST4 receptor at 10 uM relative to control
Sequence of Somatostatin receptor type 4 (Homo sapiens) (P31391 whole entry): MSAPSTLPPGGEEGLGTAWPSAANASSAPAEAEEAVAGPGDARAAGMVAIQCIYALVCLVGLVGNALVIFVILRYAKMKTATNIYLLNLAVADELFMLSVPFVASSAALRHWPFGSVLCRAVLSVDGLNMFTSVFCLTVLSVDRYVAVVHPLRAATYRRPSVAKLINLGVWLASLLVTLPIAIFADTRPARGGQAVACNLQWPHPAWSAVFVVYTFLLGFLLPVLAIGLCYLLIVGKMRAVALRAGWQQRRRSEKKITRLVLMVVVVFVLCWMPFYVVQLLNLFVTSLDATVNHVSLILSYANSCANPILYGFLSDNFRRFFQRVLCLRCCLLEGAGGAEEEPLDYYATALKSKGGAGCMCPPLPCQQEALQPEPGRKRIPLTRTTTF

[19] = target: Somatostatin receptor type 3 (Homo sapiens) (UniProt P32745); experiment: Inhibition of human SST3 receptor at 10 uM relative to control
Sequence of Somatostatin receptor type 3 (Homo sapiens) (P32745 whole entry): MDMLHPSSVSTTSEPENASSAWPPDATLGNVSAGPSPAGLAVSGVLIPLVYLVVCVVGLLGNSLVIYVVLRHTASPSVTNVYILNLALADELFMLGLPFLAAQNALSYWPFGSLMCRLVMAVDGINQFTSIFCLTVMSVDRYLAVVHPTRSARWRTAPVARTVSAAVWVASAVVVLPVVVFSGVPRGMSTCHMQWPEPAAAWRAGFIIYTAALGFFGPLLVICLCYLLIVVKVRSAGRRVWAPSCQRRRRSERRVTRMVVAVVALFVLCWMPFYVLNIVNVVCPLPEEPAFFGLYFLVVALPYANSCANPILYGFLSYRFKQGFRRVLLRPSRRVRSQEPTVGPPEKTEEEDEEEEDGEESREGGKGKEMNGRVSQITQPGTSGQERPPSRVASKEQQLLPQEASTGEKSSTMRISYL

[20] = target: Somatostatin receptor type 1 (Homo sapiens) (UniProt P30872); experiment: Inhibition of human SST1 receptor at 10 uM relative to control
[21] = target: 5-hydroxytryptamine receptor 4 (Cavia porcellus) (UniProt O70528); experiment: Inhibition of guinea pig 5-HT4 receptor at 10 uM relative to control
Sequence of 5-hydroxytryptamine receptor 4 (Cavia porcellus) (O70528 whole entry): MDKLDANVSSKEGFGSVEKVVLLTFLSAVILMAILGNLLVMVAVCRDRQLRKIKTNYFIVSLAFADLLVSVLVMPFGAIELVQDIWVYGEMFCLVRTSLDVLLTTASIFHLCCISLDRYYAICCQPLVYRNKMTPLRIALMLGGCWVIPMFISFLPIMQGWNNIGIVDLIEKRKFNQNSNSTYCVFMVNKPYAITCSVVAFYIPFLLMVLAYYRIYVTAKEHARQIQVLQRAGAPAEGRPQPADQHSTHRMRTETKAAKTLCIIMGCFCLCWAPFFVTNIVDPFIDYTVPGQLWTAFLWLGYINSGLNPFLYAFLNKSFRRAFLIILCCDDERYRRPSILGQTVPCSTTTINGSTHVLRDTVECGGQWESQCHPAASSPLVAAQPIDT

[22] = target: 5-hydroxytryptamine receptor 3A (Homo sapiens) (UniProt P46098); experiment: Inhibition of human 5-HT3 receptor at 10 uM relative to control
[23] = target: T2, 5-hydroxytryptamine receptor 1A (Homo sapiens) (UniProt P08908); experiment: Inhibition of human 5-HT1A receptor at 1 uM relative to control
T2 sequence (whole entry): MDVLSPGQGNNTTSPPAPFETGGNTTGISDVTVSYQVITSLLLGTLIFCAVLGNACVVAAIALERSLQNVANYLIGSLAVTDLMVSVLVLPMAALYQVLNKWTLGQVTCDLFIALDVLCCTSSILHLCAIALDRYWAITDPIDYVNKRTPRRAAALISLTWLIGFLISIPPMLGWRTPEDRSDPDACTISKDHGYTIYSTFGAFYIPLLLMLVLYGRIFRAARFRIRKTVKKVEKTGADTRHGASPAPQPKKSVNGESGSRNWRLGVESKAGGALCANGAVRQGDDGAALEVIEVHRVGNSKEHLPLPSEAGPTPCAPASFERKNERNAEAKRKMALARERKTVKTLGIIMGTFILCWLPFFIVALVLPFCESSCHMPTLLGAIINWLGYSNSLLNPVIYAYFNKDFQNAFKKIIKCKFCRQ

[24] = target: Thromboxane A2 receptor (Homo sapiens) (UniProt P21731); experiment: Inhibition of human thromboxane A2 receptor at 10 uM relative to control
[25] = target: Prostacyclin receptor (Homo sapiens) (UniProt P43119); experiment: Inhibition of human prostanoid IP receptor at 10 uM relative to control
Sequence of Prostacyclin receptor (Homo sapiens) (P43119 whole entry): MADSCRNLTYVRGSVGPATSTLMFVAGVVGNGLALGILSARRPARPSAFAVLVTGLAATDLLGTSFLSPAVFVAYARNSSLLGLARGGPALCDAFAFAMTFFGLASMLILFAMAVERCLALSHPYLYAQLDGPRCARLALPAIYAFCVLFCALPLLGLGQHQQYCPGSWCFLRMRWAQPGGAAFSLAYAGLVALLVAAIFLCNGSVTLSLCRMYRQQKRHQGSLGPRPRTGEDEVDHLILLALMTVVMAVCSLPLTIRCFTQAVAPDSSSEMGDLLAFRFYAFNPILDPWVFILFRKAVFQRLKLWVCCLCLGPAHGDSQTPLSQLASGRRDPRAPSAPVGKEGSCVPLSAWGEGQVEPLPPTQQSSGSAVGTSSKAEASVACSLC

[26] = target: Platelet-activating factor receptor (Homo sapiens) (UniProt P25105); experiment: Inhibition of human PAF receptor at 10 uM relative to control
Mu-type opioid receptor [27] = target: T1, Mu-type opioid receptor; experiment: Inhibition of human mu opioid receptor at 10 nM relative to control
Mu-type opioid receptor [28] = target: T1, Mu-type opioid receptor; experiment: Inhibition of human mu opioid receptor at 1 uM relative to control
[29] = target: Muscarinic acetylcholine receptor M5 (Homo sapiens) (UniProt P08912); experiment: Inhibition of human muscarinic M5 receptor at 10 uM relative to control
[30] = target: Muscarinic acetylcholine receptor M3 (Homo sapiens) (UniProt P20309); experiment: Inhibition of human muscarinic M3 receptor at 10 uM relative to control
Sequence of Muscarinic acetylcholine receptor M3 (Homo sapiens) (P20309 whole entry, looked up): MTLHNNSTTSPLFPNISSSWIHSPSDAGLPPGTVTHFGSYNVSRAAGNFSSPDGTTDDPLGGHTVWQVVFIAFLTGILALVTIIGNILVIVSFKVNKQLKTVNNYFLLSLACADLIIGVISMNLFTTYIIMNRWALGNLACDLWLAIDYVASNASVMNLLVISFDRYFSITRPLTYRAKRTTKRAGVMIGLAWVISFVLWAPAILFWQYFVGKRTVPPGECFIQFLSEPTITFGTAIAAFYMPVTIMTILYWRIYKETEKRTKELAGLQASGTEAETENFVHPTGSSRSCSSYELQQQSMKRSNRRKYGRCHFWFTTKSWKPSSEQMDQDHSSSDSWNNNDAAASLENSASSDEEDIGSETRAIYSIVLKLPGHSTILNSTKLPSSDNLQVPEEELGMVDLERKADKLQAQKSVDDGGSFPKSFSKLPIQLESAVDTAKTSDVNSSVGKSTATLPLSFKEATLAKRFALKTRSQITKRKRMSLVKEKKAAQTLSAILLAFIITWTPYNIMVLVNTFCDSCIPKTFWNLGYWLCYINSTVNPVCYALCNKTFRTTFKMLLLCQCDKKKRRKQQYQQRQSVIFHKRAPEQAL

[31] = target: Inositol 1,4,5-trisphosphate-gated calcium channel ITPR1 (Rattus norvegicus) (UniProt P29994); experiment: Inhibition of rat IP3 receptor at 10 uM relative to control
Rattus norvegicus [32] = species: Rattus norvegicus; experiment: Inhibition of rat strychnine-sensitive glycine receptor at 10 uM relative to control
[33] = target: Glutamate NMDA receptor (Rattus norvegicus) (UniProt P35439+Q00959+Q00960+Q00961+Q62645+Q8VHN2+Q9R1M7); experiment: Inhibition of rat NMDA receptor agonist binding site at 10 uM relative to control; assay type: protein-complex assay
[34] = target: Galanin receptor type 2 (Homo sapiens) (UniProt O43603); experiment: Inhibition of human GAL2 receptor at 10 uM relative to control
Rattus norvegicus [35] = species: Rattus norvegicus; experiment: Inhibition of rat GABAB receptor at 10 uM relative to control
Rattus norvegicus [36] = species: Rattus norvegicus; experiment: Inhibition of rat GABAA chloride channel TBOB binding site at 10 uM relative to control

SMILES: COc1ccc(CNC(=O)c2cc(-c3cc(Cl)cc(Cl)c3)cnc2-c2cccnc2)cc1OC
- inhibition [1]: 7%
- inhibition [2]: 4%
- inhibition (D(3) dopamine receptor): 5%
- inhibition [3]: 2%
- inhibition [4]: 9%
- inhibition [5]: 0%
- inhibition [6]: 3%
- inhibition (Rattus norvegicus [7]): 3%
- inhibition [8]: 19%
- inhibition [9]: 22%
- inhibition [10]: -3%
- inhibition [11]: -1%
- inhibition [12]: 29%
- inhibition (Bos taurus): -7%
- inhibition [13]: -8%
- inhibition (Mu-type opioid receptor [14]): 62%
- Activity (Rattus norvegicus [15]): Active
- Activity (Rattus norvegicus [16]): Active
- inhibition (Oryctolagus cuniculus): 2%
- inhibition [17]: -3%
- inhibition [18]: 5%
- inhibition [19]: 30%
- inhibition [20]: 14%
- inhibition [21]: 22%
- inhibition [22]: -3%
- inhibition [23]: 41%
- inhibition [24]: 17%
- inhibition [25]: -2%
- inhibition [26]: 31%
- inhibition (Mu-type opioid receptor [27]): -3%
- inhibition (Mu-type opioid receptor [28]): 26%
- inhibition [29]: 1%
- inhibition [30]: -2%
- inhibition [31]: 0%
- inhibition (Rattus norvegicus [32]): -5%
- inhibition [33]: 1%
- inhibition [34]: 6%
- inhibition (Rattus norvegicus [35]): 0%
- inhibition (Rattus norvegicus [36]): 8%
